# Assay results gathered from unrelated publications.
# Cell line: HeLa
# Observed: cell growth or viability
SMILES,technique,time,IC50
COc1cc(OC)c2c(=O)cc(-c3ccc(Br)cc3)oc2c1,MTT,48 h,85.8 µM
COc1ccc2oc(C(=O)c3ccccc3)cc2c1-c1ccccc1,,,> 50 µM
COc1cccc(C(=O)O[C@@H]2CN3Cc4c(cc5c(c4OC)OCO5)[C@@]24C=C[C@H](OC)C[C@@H]34)c1,WST-1,48 h,> 10 µM
Oc1c(Br)cc(Br)c2cccnc12,MTT,48 h,83.2 µM
O=C(Nc1cc(OCCN2CCCC2)c2ccccc2n1)c1cc(OCCN2CCCC2)cc(C(=O)Nc2cc(OCCN3CCCC3)c3ccccc3n2)n1,ATP luminescence,72 h,2.3 µM
CCCCCCC#CC#CCCCCCC,MTT,24 h,36 µg/mL
O=C(/C=C/c1cccc2c1B(O)OC2)Nc1ccccc1,ATP luminescence,72 h,> 31.6 µM
CCCC(O)C#CC#CC(O)CCC (centres unmarked),MTT,24 h,19.3 µg/mL
COc1ccnc(-c2cc(OC)ccn2)c1,MTT,48 h,> 50 µM
C[C@@H](O)C(=O)CCCCC[C@@H]1NC(=O)[C@H]2CCCN2C(=O)[C@H](Cc2ccccc2)NC(=O)C(C)(C)NC1=O,XTT,,0.17 µM
COc1cc(C)cc2oc(-c3ccccc3)cc(=O)c12,MTT,48 h,82.5 µM
CC1(C)SC2C(NC(=O)C(NC(=O)C3=C(O)C(Cc4ccc([N+](=O)[O-])cc4)NC3=O)c3ccccc3)C(=O)N2C1C(=O)O (centres unmarked),ATP luminescence,48 h,133 µg/mL
COc1cc(OC)c2c(=O)cc(-c3cccc(Br)c3)oc2c1,MTT,48 h,72 µM
CC1(C)SC2C(NC(=O)C(NC(=O)C3=C(O)C4(CC4)NC3=O)c3ccccc3)C(=O)N2C1C(=O)O (centres unmarked),ATP luminescence,48 h,103 µg/mL
COc1cccc(C(=O)c2cc3c(-c4ccccc4)c(O)ccc3o2)c1,,,27 µM
COc1ccc(-c2cc(=O)c3c(OC)cc(OC)cc3o2)cc1,MTT,48 h,33 µM
COc1ccc(C(=O)O[C@@H]2CN3Cc4c(cc5c(c4OC)OCO5)[C@@]24C=C[C@H](OC)C[C@@H]34)cc1,WST-1,48 h,> 10 µM
CC1(C)SC2C(NC(=O)C(NC(=O)C3=C(O)C(Cc4ccsc4)NC3=O)c3ccccc3)C(=O)N2C1C(=O)O (centres unmarked),ATP luminescence,48 h,58.9 µg/mL
C(C#CCC1CCCCC1)#CCC1CCCCC1,MTT,24 h,117 µg/mL
COc1cc(C)c(-c2c(C)cc(OC)c3c(=O)cc(-c4cccc(Br)c4)oc23)c2oc(-c3cccc(Br)c3)cc(=O)c12,MTT,48 h,> 100 µM
C(C#Cc1ccccc1)#Cc1ccccc1,MTT,24 h,3.77 µg/mL
NCCCOc1cc(NC(=O)c2cc(Cl)cc(C(=O)Nc3cc(OCCCN)c4ccccc4n3)n2)nc2ccccc12,ATP luminescence,72 h,0.7 µM
CC1(C)[C@@H](O)CC[C@]2(C)[C@H]3C(=O)C=C4[C@@H]5C[C@@](C)(C(=O)O)CC[C@]5(C)CC[C@@]4(C)[C@]3(C)CC[C@@H]12,MTT,48 h,17.3 µM
COc1cccc2c1C(=O)c1c(O)c3c(c(O)c1C2=O)C[C@@](O)(C(=O)CO)C[C@@H]3O[C@H]1C[C@H](N)[C@H](O)[C@H](C)O1,MTT,24 h,1.2 µM
Cc1ccc2c(Br)cc(Br)c(O)c2n1,MTT,48 h,> 150 µM
COc1cccc2c1C(=O)c1c(O)c3c(c(O)c1C2=O)C[C@@](O)(C(=O)CO)C[C@@H]3O[C@H]1C[C@H](N)[C@H](O)[C@H](C)O1,SRB,,0.46 µM
COc1cc(C)c(-c2c(C)cc(OC)c3c(=O)cc(-c4ccc(C(F)(F)F)cc4)oc23)c2oc(-c3ccc(C(F)(F)F)cc3)cc(=O)c12,MTT,48 h,> 100 µM
Cc1c(O)c(=O)ccn1-c1ccc(C(=O)O)cc1,MTT,72 h,600 µM
NCCCOc1cc(NC(=O)c2cccc(C(=O)Nc3cc(OCCCN)c4ccccc4n3)n2)nc2ccccc12,ATP luminescence,72 h,1.4 µM
CC1(C)SC2C(NC(=O)C(NC(=O)C3=C(O)C4CCCN4C3=O)c3ccccc3)C(=O)N2C1C(=O)O (centres unmarked),ATP luminescence,48 h,52.1 µg/mL
C[C@H](O)C(=O)CCCCCCC(=O)Nc1cccc(-c2cn(-c3ccccc3)nn2)c1,XTT,,115 µM
COc1ccccc1C(=O)c1cc2c(-c3ccccc3)c(OC)ccc2o1,,,> 50 µM
CC(=O)c1ccc(-c2cccc(NC(=O)CCc3cccc4c3B(O)OC4)c2)cc1,ATP luminescence,,1.27 µM
COc1ccc(C(=O)c2cc3c(-c4ccccc4)c(O)ccc3o2)cc1,,,0.51 µM
COc1cc(OC)c2c(=O)cc(-c3ccccc3)oc2c1,MTT,48 h,73.7 µM
NCCCOc1cc(NC(=O)c2cc(OCCN)cc(C(=O)Nc3cc(OCCCN)c4ccccc4n3)n2)nc2ccccc12,ATP luminescence,72 h,13.7 µM
O=c1[nH]cc(F)c(=O)[nH]1,,72 h,0.54 µM
NCCOc1cc(NC(=O)c2cc(OCc3ccc(F)cc3)cc(C(=O)Nc3cc(OCCN)c4ccccc4n3)n2)nc2ccccc12,ATP luminescence,72 h,9.6 µM
COC(=O)CN=c1scc(-c2ccccc2)n1-c1ccc(OC)cc1,MTT,72 h,6.75 µM
Brc1ccc(C#CC#Cc2ccc(Br)cc2)cc1,MTT,24 h,16.3 µg/mL
NCCOc1cc(C(=O)Nc2cc(OCCN)c3ccccc3n2)nc(C(=O)Nc2cc(OCCN)c3ccccc3n2)c1,ATP luminescence,72 h,2.5 µM
COc1cc(OC)c2c(=O)cc(-c3ccc(Br)cc3)oc2c1-c1c(OC)cc(OC)c2c(=O)cc(-c3ccc(Br)cc3)oc12,MTT,48 h,96.1 µM
CC1(C)SC2C(NC(=O)C(NC(=O)C3=C(O)CN(c4ccccc4)C3=O)c3ccccc3)C(=O)N2C1C(=O)O (centres unmarked),ATP luminescence,48 h,87 µg/mL
COc1cc(C(=O)Nc2cc(OCCN3CCCC3)c3ccccc3n2)nc(C(=O)Nc2cc(OCCN3CCCC3)c3ccccc3n2)c1,ATP luminescence,72 h,3.9 µM
